Screens: PubChem BioAssay, Broad Institute
Compounds with a hit are over-represented: about 3.7% of the library has one in this group of screens.
DENV2 CPE rescue: protects cells from dengue virus 2 cytopathic effect; DENV2-infected cells, cytopathic effect rescue, plate reader; CPE inhibition, % at 9.99 µM; hit rate 1.7% among 350,000; AID 651640; in the data active means CPE inhibition above about 20%, passing the limit was not always enough; inconclusive means no clear call, values can overlap the other calls; tested in BHK-21 cells;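 further: 0% = median of neutral control wells and 100% = median of positive control wells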
E-selectin induc: E-selectin induction on HUVECs; P16581; HUVEC E-selectin immunofluorescence imaging; normalized: neutral wells 0, TNF-alpha wells 100; activation, % at 7.58 µM; hit rate 0.37% among 260,000;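 active means mean E-selectin-positive cell signal at least 10% of the positive control, reached in at least 60% of replicates, without over 20% cell loss; inconclusive means no rule given, readout overlaps actives, possibly toxicity-flagged; inactive means the rest, including those meeting only one limit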
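Assay system: HUVEC primary endothelial cells. Input: 3,000 HUVEC seeded per well. Doses: one compound dose added by pin transfer. Read-out basis: % PE-positive cells. Benchmarks: TNF-alpha high, DMSO low. Detection: immunofluorescence imaging. Buffer or medium: EGM-2, gelatin.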
CFTR F508del cor: correctors of CFTR F508del function in bronchial epithelial cells; CFBE cells, YFP halide quenching; stimulated with forskolin plus potentiator P3; % fluorescence drop versus neutral controls; activity (quench increase), % at 7.58 µM; hit rate 0.36% among 350,000;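 active means mean added fluorescence quench of at least 8% versus neutral control, with both replicates also reaching 8%; inconclusive means only one of the mean or replicate conditions met; inactive means mean below 8% and not both replicates reaching 8%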;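 further: cells transiently co-express mutant CFTR-F508del with the halide-sensitive YFP; corrector assay measuring rescue of mutant channel to the surface after 24 h compound exposure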
ERAP1 HTS inh: blocks human ERAP1 aminopeptidase activity. hit rate 0.15% among 340,000. inhibition, % at 10.7 µM. Q9NZ08. recombinant ERAP1, Leu-AMC fluorescence, 60 min;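 active means mean replicate inhibition of at least 30%, or all replicates individually reaching that 30% level; inactive means mean below 30% and not every replicate reaching it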;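 further: 0% = neutral control wells and 100% = L-leucinethiol positive control wells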
FGF22 binding-1: shifts melting point of recombinant human FGF22. Q9HCT0. recombinant FGF22 thermal shift, SYPRO orange fluorescence; percent of sucrose octasulfate shift, DMSO zero. activity (Tm shift, normalised), % at 9.99 µM. hit rate 1.5% among 340,000. AID 651658;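 active means mean Tm shift, scaled 0 neutral to 100 positive control, at about 1.3% or above, every replicate too, limit read from the data; inconclusive means no clear call, values can overlap the other calls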
FGF22 binding-2: binds human FGF22 shifting its melting temperature | hit rate 2% among 1,000 | recombinant FGF22 thermal shift, SYPRO orange fluorescence | thermal shift activity, °C (ΔTm) at 38 µM | shares compounds with FGF22 binding-1;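 active means fitted rise in melting shift crosses a set limit at or below the top valid dose tested; inconclusive means flat fit at mid-level activity, or a poor quality fit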
FGF22 TSA: binders of human FGF22 by thermal shift; shares compounds with FGF22 binding-1; Thermal shift assay, SYPRO orange, melting temperature shift; Tm shift (activity), % at 38 µM; 50 tested, under 10 active; AID 743017;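 active means compounds whose fitted dose curve of melting temperature shift rises past a set threshold within the tested doses; inconclusive means flat curve at moderate activity, or poor curve fit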
SYPRO no-protein: counter-screen for FGF22 binders: compound-only thermal shift, no protein; shares compounds with FGF22 binding-1; compound-only SYPRO orange thermal shift counter-screen; hit rate 2% among 1,000; AC50, µM (top dose mostly 38 µM);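 active means rising signal whose fitted curve reaches the 0.54 level within the top valid dose, showing a melting point, actives reach about 13 µM in these data; inactive means the rest, including activity in the opposite direction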; further: value is where the raw curve crosses a fixed level and not half-maximal
The depositor's hits bear a star; i = inactive; ? = inconclusive; . = not tested or not shown; ! = not active in a repeat; [ ] = dose if it differs, or a comment.

SMILES	DENV2 CPE rescue	E-selectin induc	CFTR F508del cor	ERAP1 HTS inh	FGF22 binding-1	FGF22 binding-2	SYPRO no-protein	others
CCC(=O)N1[C@H](CO)[C@@H](c2ccccc2)C12CN(C(=O)c1cnccn1)C2	-4	0	-1	2	1.3*	-0.085	i
O=C(Nc1ccc(S(=O)(=O)N2CCCC2)cc1)c1ccccc1	0	.	-3	1	1.6*	-0.15	i	FGF22 TSA=0
CCCCNC(=O)c1onc(CSc2ccccc2F)c1C(=O)O	?	0	-2	-1	0	.	.
CC(C)c1ccc(NC2CCCN(C(=O)c3cc(C(C)C)[nH]n3)C2)cc1 (stereo unspecified)	1	.	0	3	28*	0.2	i
N#C[C@H]1[C@@H](c2ccccc2C2=CCCCC2)[C@@H](CO)N1C(=O)c1cccc(F)c1	4	0	-1	0	0	.	.
CCCCn1c(N)c(N(CCOC)C(=O)c2cnccn2)c(=O)[nH]c1=O	2	7	-1	4	0	.	.
C[C@H]1CN([C@@H](C)CO)C(=O)Cc2cc(NC(=O)Nc3cccc4ccccc34)ccc2O[C@H]1CN(C)Cc1ccc(C(=O)Nc2ccccc2N)cc1	6	9	-2	-4	0	.	.
COc1ccc(CN2C[C@H](O)COC[C@H]3O[C@@H](CC(=O)NCCN4CCCC4)CC[C@@H]32)cc1	0	0	1	.	0	.	.
O=C(C[C@H]1CC[C@H]2[C@@H](COC[C@H](O)CN2CC2CCOCC2)O1)NCC1CCCCC1	14	0	-2	-2	2.4*	-0.021[42 µM]	i
Cc1ccc(S(=O)(=O)NCC[C@H]2CC[C@H](NC(=O)Nc3ccccc3F)[C@@H](CO)O2)cc1	-2	0	0	0	0	.	.
CCNC(=O)C1(C)CCCN(C(=O)C2(c3ccc(Cl)cc3)CCCC2)C1 (stereo unspecified)	2	0	4	1	1.6*	0.037	i
C[C@@H]1CN([C@H](C)CO)C(=O)c2cccc(NC(=O)Nc3cccc4ccccc34)c2O[C@@H]1CN(C)S(C)(=O)=O	16	-10	1	2	0	.	.
CO[C@H]1CN(C)C(=O)c2ccc(NC(=O)CC(F)(F)F)cc2OC[C@H](C)N(C(C)=O)C[C@@H]1C	8	0	0	-1	0	.	.
CCOc1ccc(C(=O)CCC(=O)Nc2ccc(C)cn2)cc1	2	2	0	1	14*	0.22	i
COCC(=O)N1CC2(C1)[C@H](c1ccccc1)[C@@H](CO)N2C(=O)NC1CCCC1	10	0	-4	1	1.3*	0.018	i
Cc1[nH]c2ccc(C(=O)OCC(=O)Nc3cccc(S(N)(=O)=O)c3)cc2c1C	11	0	-1	3	1.6*	.	i	FGF22 TSA=0
CC(=O)c1c(C)nc(-c2ccc(OCC(=O)Nc3cccc(C)c3C)cc2)n1O	-3	1	5	-1	2.2*	-0.018	i
C[C@H](CO)N1C[C@H](C)[C@H](CN(C)S(=O)(=O)c2ccc(F)cc2)OCc2cnnn2CCCC1=O	-6	0	-3	0	1.5*!	-0.09[42 µM]	i
CO[C@@H](CN(C)S(=O)(=O)c1cccc(Cl)c1)[C@@H](C)CN([C@@H](C)CO)S(=O)(=O)c1cccc(Cl)c1	?	0	1	3	1.5*	0.26	i
CCOC(=O)Cc1csc(NC(=O)COc2ccc(C)c(C)c2)n1	2	.	3	4	0	.	.
O=C(CCc1c[nH]c2ccccc12)Nc1ccc(Oc2cccnc2)cc1	1	1	-2	-5	1.5*	-0.17	i
C[C@@H]1CN([C@@H](C)CO)C(=O)c2cc(NS(C)(=O)=O)ccc2O[C@@H](C)CCCCO[C@H]1CN(C)C(=O)CCCN(C)C	9	0	0	3	0	.	.
O=C(C[C@H]1C[C@H]2c3cc(NC(=O)NC4CCCC4)ccc3O[C@H]2[C@@H](CO)O1)NCCN1CCCCC1	13	0	4	-3	19*	-0.01[42 µM]	i
